According to ChEMBL document CHEMBL1121681, “Synthesis and antiviral activity of certain 9-beta-D-ribofuranosylpurine-6-carboxamides” (1981):

What was measured:
[1] = test system: Laryngeal epithelioma cell line; test: In vitro antiviral activity against vaccinia virus human laryngeal epithelioma cell line / 320 toxic level; type: functional
[2] = test system: Laryngeal epithelioma cell line; test: In vitro antiviral activity against HSV-1 virus in human laryngeal epithelioma cell line / 320 toxic level; type: functional
[3] = test system: Laryngeal epithelioma cell line; test: In vitro antiviral activity against Para 3 virus in human laryngeal epithelioma cell line / 320 toxic level; type: functional
[4] = test system: Laryngeal epithelioma cell line; test: In vitro antiviral activity against VSV virus in human laryngeal epithelioma cell line / 320 toxic level; type: functional
[5] = test system: Laryngeal epithelioma cell line; test: In vitro antiviral activity against Cox B1 virus in human laryngeal epithelioma cell line / 320 toxic level; type: functional
Vero [6] = test: In vitro antiviral activity against Cox B1 virus in (vero) V cells of african green monkey kidney / 320 toxic level; type: functional, Chlorocebus sabaeus
Vero [7] = test: In vitro antiviral activity against vaccinia virus in (vero) V cells of african green monkey kidney / 320 toxic level; type: functional, Chlorocebus sabaeus
Vero [8] = test: In vitro antiviral activity against HSV-1 virus in (vero) V cells of african green monkey kidney / 320 toxic level; type: functional, Chlorocebus sabaeus
Vero [9] = test: In vitro antiviral activity against Para 3 virus in (vero) V cells of african green monkey kidney / 320 toxic level; type: functional, Chlorocebus sabaeus
Vero [10] = test: In vitro antiviral activity against VSV virus in (vero) V cells of african green monkey kidney / 320 toxic level; type: functional, Chlorocebus sabaeus
[11] = test system: Laryngeal epithelioma cell line; test: In vitro antiviral activity against COXB1 virus in human laryngeal epithelioma cell line / 1000 toxic level; type: functional
[12] = test system: Laryngeal epithelioma cell line; test: In vitro antiviral activity against HSV-1 virus in human laryngeal epithelioma cell line / 1000 toxic level; type: functional
[13] = test system: Laryngeal epithelioma cell line; test: In vitro antiviral activity against Para 3 virus in human laryngeal epithelioma cell line / 1000 toxic level; type: functional
[14] = test system: Laryngeal epithelioma cell line; test: In vitro antiviral activity against V V virus human laryngeal epithelioma cell line / 1000 toxic level; type: functional
[15] = test system: Laryngeal epithelioma cell line; test: In vitro antiviral activity against VSV virus in human laryngeal epithelioma cell line / 1000 toxic level; type: functional
Vero [16] = test: In vitro antiviral activity against COXB1 virus in (vero) V cells of african green monkey kidney; type: functional, Chlorocebus sabaeus
Vero [17] = test: In vitro antiviral activity against HSV-1 virus in (vero) V cells of african green monkey kidney; type: functional, Chlorocebus sabaeus
Vero [18] = test: In vitro antiviral activity against V V virus in (vero) V cells of african green monkey kidney; type: functional, Chlorocebus sabaeus
Vero [19] = test: In vitro antiviral activity against VSV virus in (vero) V cells of african green monkey kidney; type: functional, Chlorocebus sabaeus
[20] = test system: Laryngeal epithelioma cell line; test: In vitro antiviral activity against V V virus human laryngeal epithelioma cell line / 320 toxic level; type: functional
[21] = test system: Laryngeal epithelioma cell line; test: In vitro antiviral activity against COXB1 virus in human laryngeal epithelioma cell line / 320 toxic level; type: functional
Rift Valley fever virus [22] = test: Inhibition of growth of Rift Valley fever virus in vero cells by administering 250 ug/mL of compound; type: functional, Chlorocebus sabaeus
Rift Valley fever virus [23] = test: Percent increase in survival rate of Rift Valley fever virus infected mice on day 21, by administering 50 (mg/kg)/day of compound; type: functional
Vero [24] = test: Inhibition of growth of Pichinde virus in vero cells by administering 250 ug/mL of compound; type: functional, Chlorocebus sabaeus
In short: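 Pichinde virus was adsorbed to Vero monolayers in 24-well cultures for 1 h at 37 °C. Cells were overlaid with agar containing compound dilutions and incubated at 37 °C with CO2. Plaques were counted after crystal violet staining to give inhibition of viral growth.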

Vero [25] = test: Inhibition of growth of Rift Valley fever virus in vero cells by administering 500 ug/mL of compound; type: functional, Chlorocebus sabaeus
Vero [26] = test: In vitro antiviral activity against Para 3 virus in (vero) V cells of african green monkey kidney; type: functional, Chlorocebus sabaeus
Vero [27] = test: In vitro antiviral activity against COXB1 virus in (vero) V cells of african green monkey kidney / 1000 toxic level; type: functional, Chlorocebus sabaeus
Vero [28] = test: In vitro antiviral activity against HSV-1 virus in (vero) V cells of african green monkey kidney / 1000 toxic level; type: functional, Chlorocebus sabaeus
Vero [29] = test: In vitro antiviral activity against Para 3 virus in (vero) V cells of african green monkey kidney / 1000 toxic level; type: functional, Chlorocebus sabaeus
Vero [30] = test: In vitro antiviral activity against V V virus in (vero) V cells of african green monkey kidney / 1000 toxic level; type: functional, Chlorocebus sabaeus
Vero [31] = test: In vitro antiviral activity against VSV virus in (vero) V cells of african green monkey kidney / 1000 toxic level; type: functional, Chlorocebus sabaeus
[32] = test system: Laryngeal epithelioma cell line; test: In vitro antiviral activity against Para 3 virus in human laryngeal epithelioma cell line / 100 toxic level; type: functional
[33] = test system: Laryngeal epithelioma cell line; test: In vitro antiviral activity against VSV virus in human laryngeal epithelioma cell line / 100 toxic level; type: functional
[34] = test system: Laryngeal epithelioma cell line; test: In vitro antiviral activity against Vaccinia virus human laryngeal epithelioma cell line / 100 toxic level; type: functional
[35] = test system: Laryngeal epithelioma cell line; test: In vitro antiviral activity against Cox B1 virus in human laryngeal epithelioma cell line / 100 toxic level; type: functional
[36] = test system: Laryngeal epithelioma cell line; test: In vitro antiviral activity against HSV-1 virus in human laryngeal epithelioma cell line / 100 toxic level; type: functional
Vero [37] = test: In vitro antiviral activity against Vaccinia virus in (vero) V cells of african green monkey kidney / 320 toxic level; type: functional, Chlorocebus sabaeus
[38] = test system: Laryngeal epithelioma cell line; test: In vitro antiviral activity against COXB1 virus in human laryngeal epithelioma cell line; type: functional
[39] = test system: Laryngeal epithelioma cell line; test: In vitro antiviral activity against Para 3 virus in human laryngeal epithelioma cell line; type: functional
[40] = test system: Laryngeal epithelioma cell line; test: In vitro antiviral activity against V V virus in human laryngeal epithelioma cell line; type: functional
[41] = test system: Laryngeal epithelioma cell line; test: In vitro antiviral activity against VSV virus in human laryngeal epithelioma cell line; type: functional
[42] = test system: Laryngeal epithelioma cell line; test: In vitro antiviral activity against HSV-1 virus in human laryngeal epithelioma cell line; type: functional
Rift Valley fever virus [43] = test: Percent increase in survival rate of Rift Valley fever virus infected mice on day 21, by administering 100 (mg/kg)/day of compound; type: functional
Vero [44] = test: In vitro antiviral activity against COXB1 virus in (vero) V cells; type: functional, Chlorocebus sabaeus
Vero [45] = test: In vitro antiviral activity against VSV virus in (vero) V cells; type: functional, Chlorocebus sabaeus

## Nc1ncnc2c(N[C@@H]3O[C@H](CO)[C@@H](O)[C@@H]3O)ncnc12
[1]
  Virus rating: 1.3
[2]
  Virus rating: 1.6
[3]
  Virus rating: 1.5
[4]
  Virus rating: 1.5
[5]
  Virus rating: 1
Vero [6]
  Virus rating: 0.6
Vero [7]
  Virus rating: 1.4
Vero [8]
  Virus rating: 0.8
Vero [9]
  Virus rating: 0.7
Vero [10]
  Virus rating: 0.6

## OC[C@H]1O[C@@H](n2cnc3c(Cl)ncnc32)[C@H](O)[C@@H]1O
[11]
  Virus rating: 1
[12]
  Virus rating: 0.6
[13]
  Virus rating: 1.3
[14]
  Virus rating: 0.8
[15]
  Virus rating: 0.3
Vero [16]
  Virus rating: 0.4
Vero [17]
  Virus rating: 0.9
Vero [18]
  Virus rating: 1.5
Vero [19]
  Virus rating: 0.5

## NC(=O)c1ncnc2c1ncn2C1O[C@H](CO)[C@@H](O)[C@H]1O (stereo partly drawn)
[2]
  Virus rating: 0.6
[3]
  Virus rating: 1.4
[20]
  Virus rating: 1.1
[4]
  Virus rating: 1.2
[21]
  Virus rating: 0.9
Rift Valley fever virus [22]
  Inhibition: 90%
Rift Valley fever virus [23]
  ILS: 55%
Vero [24]
  Inhibition: 90%
Vero [25]
  Inhibition: 99%
Vero [16]
  Virus rating: 0.4
Vero [17]
  Virus rating: 0.6
Vero [26]
  Virus rating: 0
Vero [18]
  Virus rating: 1.5
Vero [19]
  Virus rating: 0

## N#Cc1ncnc2c1ncn2C1O[C@H](CO)[C@@H](O)[C@H]1O (stereo partly drawn)
[2]
  Virus rating: 0.8
[3]
  Virus rating: 1.2
[20]
  Virus rating: 1
[4]
  Virus rating: 0.8
[21]
  Virus rating: 1
Vero [27]
  Virus rating: 0
Vero [28]
  Virus rating: 0.4
Vero [29]
  Virus rating: 0
Vero [30]
  Virus rating: 1
Vero [31]
  Virus rating: 0

## NC(=S)c1ncnc2c1ncn2C1O[C@H](CO)[C@@H](O)[C@H]1O (stereo partly drawn)
[32]
  Virus rating: 1.3
[33]
  Virus rating: 0.7
[34]
  Virus rating: 1.2
[35]
  Virus rating: 1.1
[36]
  Virus rating: 0.4
Vero [6]
  Virus rating: 1
Vero [37]
  Virus rating: 0.8
Vero [8]
  Virus rating: 1.1
Vero [10]
  Virus rating: 0.5

## OC[C@H]1OC(n2cnc3c(I)ncnc32)[C@H](O)[C@@H]1O (stereo partly drawn)
[2]
  Virus rating: 1.6
[3]
  Virus rating: 0.6
[20]
  Virus rating: 0.8
[4]
  Virus rating: 0.9
[21]
  Virus rating: 1
Vero [27]
  Virus rating: 0.1
Vero [28]
  Virus rating: 1
Vero [29]
  Virus rating: 0.7
Vero [30]
  Virus rating: 1.2
Vero [31]
  Virus rating: 0

## NC(=O)c1ncn([C@@H]2O[C@H](CO)[C@@H](O)[C@H]2O)n1 [RIBAVIRIN]
[38]
  Virus rating: 1.1
[39]
  Virus rating: 1.4
[40]
  Virus rating: 1.2
[41]
  Virus rating: 1.6
[42]
  Virus rating: 1.2
Rift Valley fever virus [43]
  ILS: 70%
Vero [44]
  Virus rating: 0.6
Vero [17]
  Virus rating: 0.6
Vero [26]
  Virus rating: 1.3
Vero [18]
  Virus rating: 1.2
Vero [45]
  Virus rating: 0.8
